Measurements taken from ChEMBL document CHEMBL1133353, “Structural analogues of some highly active non-competitive AMPA antagonists” (Bioorg Med Chem Lett, 2000).

Key:
[1] = system: Mus musculus; assay: No behavioral change was observed after the intraperitoneal administration of compound in mice; format: functional
[2] = system: Mus musculus; assay: No behavioral change was observed after the peroral administration of compound in mice; format: functional
[3] = system: Mus musculus; assay: Anticonvulsant activity of compound, administered perorally in mice was evaluated using maximal electroshock seizure model; format: functional; settings: po
Procedure, shortened: (§1)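 Mice were dosed orally 60 min before maximal electroshock, using 10 mice per dose at 3–4 doses. ED50 was calculated by the Litchfield–Wilcoxon method.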

[4] = system: Mus musculus; assay: Muscle relaxant activity of compound, administered intraperitoneally in mice was evaluated using inclined screen test; format: functional; settings: ip
Procedure, shortened: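 Inclined screen test for muscle relaxation in mice, with compound given ip 30 min before testing; 10 mice per dose at 3–4 doses. ED50 was derived by the Litchfield–Wilcoxon method.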

[5] = organism: Gallus gallus; assay: Compound was examined in vitro for inhibition of AMPA (5 uM) evoked spreading depression in isolated retina prepared from young chicken; format: functional
Procedure, shortened: (§2)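 Each compound was first screened at 20 µM in 6 retina preparations. Below 40% inhibition was recorded as IC50 >20 µM, and 40–60% as ~20 µM. Above 60%, IC50 was determined from 3–5 concentrations with 6 retinas per concentration.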

[6] = system: Mus musculus; assay: Increase of spontaneous motor activity, ataxy, stereotypia, licking, muscle rigidity was observed after the intraperitoneal administration of compound in mice; format: functional
[7] = system: Mus musculus; assay: Increase of spontaneous motor activity, ataxy, stereotypia, licking, muscle rigidity was observed after the peroral administration of compound in mice; format: functional
[8] = system: Mus musculus; assay: Anticonvulsant activity of compound, administered perorally in mice was evaluated using maximal electroshock seizure model; values ranges from (40.5-54.7); format: functional; settings: po; procedure, shortened: as §1
[9] = system: Mus musculus; assay: Anticonvulsant activity of compound, administered perorally in mice was evaluated using maximal metrazole seizure model; format: functional; settings: po
Procedure, shortened: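 Oral dosing in mice 60 min before 130 mg/kg metrazole ip, with lethality as the endpoint; 10 mice per dose at 3–4 doses. ED50 was obtained by the Litchfield–Wilcoxon method.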

[10] = system: Mus musculus; assay: Loss of righting reflex was observed after the intraperitoneal administration of compound in mice; format: functional
[11] = organism: Rattus norvegicus; assay: (§3) Compound was tested for inhibition of whole cell current induced […]; format: functional
Procedure, shortened: (§4)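 Patch-clamp whole-cell currents evoked by 5 µM AMPA; inhibition reported as IC50 or as percent inhibition at 5 µM compound.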

[12] = organism: Gallus gallus; assay: Compound was examined in vitro for inhibition of kainate (5 uM) evoked spreading depression in isolated retina prepared from young chicken; format: functional; procedure, shortened: as §2
[13] = system: Mus musculus; assay: Loss of righting reflex was observed after the peroral administration of compound in mice; format: functional
[14] = system: Mus musculus; assay: Decrease of spontaneous motor activity, ataxy, mild muscle relaxation was observed after the intraperitoneal administration of compound in mice; format: functional
[15] = system: Mus musculus; assay: Decrease of spontaneous motor activity, ataxy, mild muscle relaxation was observed after the peroral administration of compound in mice; format: functional
[16] = system: Mus musculus; assay: Adynamia was observed after the intraperitoneal administration of compound in mice; format: functional
[17] = system: Mus musculus; assay: Adynamia was observed after the peroral administration of compound in mice; format: functional
[18] = organism: Rattus norvegicus; assay: as §3; format: functional, cell-based; procedure, shortened: as §4

Compound: CCCCC(=O)N1CC(C)c2cc3c(cc2C(c2ccc(N)cc2)=N1)OCO3 (stereo not drawn)
- Dose [1]: 100 mg/kg
- Dose [2]: 200 mg/kg
- ED50 [3]: > 100 mg/kg
- ED50 [4]: > 200 mg/kg
- IC50 [5]: > 20 µM

Compound: CC1CNN=C(c2ccc(N)cc2)c2cc3c(cc21)OCO3 (stereo not drawn)
- Dose [6]: 100 mg/kg
- Dose [7]: 200 mg/kg
- ED50 [4]: 100 mg/kg
- ED50 [8]: 47.1 mg/kg

Compound: CNC(=O)N1CC(C)c2cc3c(cc2C(c2ccc(N)cc2)=N1)OCO3 (stereo not drawn)
- ED50 [9]: 67.6 mg/kg
- Dose [10]: 100 mg/kg
- ED50 [3]: 48.8 mg/kg
- ED50 [4]: 55.9 mg/kg
- Inhibition [11]: 52.7%
- IC50 [12]: 20 µM
- IC50 [5]: 15.6 µM
- Dose [13]: 200 mg/kg

Compound: CC1CN(C(=O)C2CC2)N=C(c2ccc(N)cc2)c2cc3c(cc21)OCO3 (stereo not drawn)
- Dose [1]: 100 mg/kg
- Dose [2]: 200 mg/kg
- ED50 [3]: > 100 mg/kg
- ED50 [4]: > 200 mg/kg
- IC50 [5]: > 20 µM

Compound: CC1CN(c2ccccn2)N=C(c2ccc(N)cc2)c2cc3c(cc21)OCO3 (stereo not drawn)
- ED50 [3]: > 100 mg/kg
- Dose [14]: 100 mg/kg
- ED50 [4]: > 200 mg/kg
- IC50 [5]: > 20 µM
- Dose [15]: 200 mg/kg

Compound: CC(=O)N1CC(C)c2cc3c(cc2C(c2ccc(N)cc2)=N1)OCO3 (stereo not drawn)
- ED50 [9]: 135 mg/kg
- ED50 [3]: 69.3 mg/kg
- ED50 [4]: 95.3 mg/kg
- Inhibition [11]: 54%
- Dose [16]: 100 mg/kg
- IC50 [12]: 3.4 µM
- IC50 [5]: 20 µM
- Dose [17]: 200 mg/kg

Compound: CC1=NN=C(c2ccc(N)cc2)c2cc3c(cc2C1)OCO3 [GYKI-52466]
- ED50 [9]: 120 mg/kg
- Dose [10]: 100 mg/kg
- ED50 [3]: 37.4 mg/kg
- IC50 [12]: 9.5 µM
- IC50 [5]: 6.3 µM
- Dose [13]: 200 mg/kg
- IC50 [18]: 9.9 µM

Compound: CC(=O)N1N=C(c2ccc(N)cc2)c2cc3c(cc2C[C@H]1C)OCO3 [TALAMPANEL]
- Dose [10]: 100 mg/kg
- ED50 [3]: 8.6 mg/kg
- IC50 [12]: 2.6 µM
- IC50 [5]: 1.7 µM
- Dose [13]: 200 mg/kg
- IC50 [18]: 2.5 µM
